# High-throughput results (PubChem)
# Most compounds without a hit are left out; they make up all but 1.3% or so of the library.
# Diaph act CS: counter-screen for diaphorase-based assays: diaphorase activators and chemical reducers | AID 1229 | activation factor at 20 µM | Diaphorase/resazurin coupled assay, resorufin fluorescence, 16 min; active compounds read high; 1 = vehicle wells, 0 = NADH-free wells | hit rate 0.005% among 190,000;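 active = diaphorase activity raised at least twofold by the compound at 20 µM; inactive = activation factor below 2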
#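 Assay system: Purified diaphorase enzyme from Clostridium kluyveri | Amount: Enzyme 0.07 U/mL final | Dosing: Compound 20 µM once, DMSO 1% | Timing: 16 min reaction at room temperature | Detection: Fluorescence, excitation 544 nm and emission 590 nm | Evaluation: Higher resorufin formation from activation or reduction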
# Diaphorase inh: counter-screen for diaphorase-based assays: diaphorase inhibitors and chemical oxidizers | diaphorase resazurin-to-resorufin fluorescence, NADH, 16 min; bacterial (C. kluyveri) enzyme, not human | inhibition, % at 20 µM | hit rate 0.69% among 190,000 | AID 1217;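 active = primary screen inhibition at 20 µM above a set limit, cut at about 50% in these data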
#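 Test system: diaphorase enzyme from Clostridium kluyveri; amount: diaphorase at 0.14 U/mL in enzyme working solution; detection: fluorescence of resorufin formed from resazurin, Ex 544/Em 590 nm; times: reaction incubation of 16 min at room temperature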
# PfG6PD inh: PfG6PD (Plasmodium falciparum) enzyme inhibition; PfGluPho enzyme, NADPH resazurin-diaphorase fluorescence; hit rate 0.78% among 350,000; inhibition, % at 20 µM;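 active = inhibition reaching at least a set limit at 20 µM in the primary screen, cut at about 59% in these data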
# HKDC1 inhibitor: inhibitors of human hexokinase HKDC1; Q2TB90; recombinant HKDC1, G6PDH/diaphorase resazurin coupled fluorescence; inhibition, % at 20 µM; hit rate 0.16% among 340,000;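 active = inhibition above about 35% when tested at 20 µM, limit read from the data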
# Target sequence (Q2TB90 whole entry, looked up): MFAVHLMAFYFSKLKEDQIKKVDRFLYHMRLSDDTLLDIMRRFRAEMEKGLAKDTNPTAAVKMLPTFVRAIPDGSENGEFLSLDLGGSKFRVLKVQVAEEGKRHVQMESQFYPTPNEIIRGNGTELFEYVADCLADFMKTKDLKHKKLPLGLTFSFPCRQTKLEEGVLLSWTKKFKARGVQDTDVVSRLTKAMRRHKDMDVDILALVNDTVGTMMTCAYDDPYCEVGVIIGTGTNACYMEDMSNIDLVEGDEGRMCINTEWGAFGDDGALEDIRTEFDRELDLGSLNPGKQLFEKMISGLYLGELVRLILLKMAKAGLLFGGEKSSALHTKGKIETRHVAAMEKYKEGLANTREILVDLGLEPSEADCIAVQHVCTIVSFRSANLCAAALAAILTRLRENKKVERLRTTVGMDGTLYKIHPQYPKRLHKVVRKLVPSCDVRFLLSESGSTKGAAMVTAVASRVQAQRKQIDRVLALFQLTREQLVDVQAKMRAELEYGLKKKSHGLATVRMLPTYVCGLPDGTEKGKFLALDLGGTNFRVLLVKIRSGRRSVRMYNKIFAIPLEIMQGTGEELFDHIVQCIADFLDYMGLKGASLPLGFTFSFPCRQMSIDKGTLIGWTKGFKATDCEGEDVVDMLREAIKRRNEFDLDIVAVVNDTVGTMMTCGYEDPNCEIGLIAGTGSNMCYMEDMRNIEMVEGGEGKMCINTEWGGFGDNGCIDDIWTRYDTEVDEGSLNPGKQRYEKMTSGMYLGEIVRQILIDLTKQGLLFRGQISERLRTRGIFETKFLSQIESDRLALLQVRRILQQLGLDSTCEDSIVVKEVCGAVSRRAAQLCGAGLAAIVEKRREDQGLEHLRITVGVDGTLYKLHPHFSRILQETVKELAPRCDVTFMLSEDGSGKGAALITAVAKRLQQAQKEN
#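 System: Recombinant HKDC1 hexokinase | Amount: HKDC1 at 5 µg/mL | Reagent: Glucose with 1 mM ATP | Doses: Single 20 µM dose | Incubation: Reaction time 90 min, room temperature, protected from light | Signal: Coupled resazurin fluorescence, excitation 525 nm, emission 613 nm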
# G6PDH CS: inhibits Leuconostoc G6PDH, flagging false hits in G6PDH-based assays. Purified L. mesenteroides G6PDH, diaphorase/resazurin coupled fluorescence, 45 min. inhibition, % at 5 µM. AID 1020. hit rate 0.12% among 200,000; in the data active = inhibition above about 50%
# PfGluPho conf: confirmation of Plasmodium falciparum G6PD inhibitors. recombinant PfGluPho, NADPH-diaphorase-resazurin fluorescence. hit rate 34% among 2,400. shares compounds with PfG6PD inh. AID 504753. inhibition, % at 20 µM;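 active = inhibition of at least 50% at 20 µM in any single replicate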
# Diaphorase 10uM: diaphorase inhibition or oxidation at 10 uM NADPH; hit rate 39% among 820; inhibition, % at 20 µM; shares compounds with PfG6PD inh; diaphorase-coupled resazurin reduction, fluorescence, NADPH 10 uM; AID 504862;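 active = average inhibition reaching 50% or more with the compound at 20 µM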;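 also: resorufin red fluorescence formed as diaphorase reduces resazurin using NADPH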
# Diaphorase 30uM: counter-screen for P. falciparum G6PD inhibitors: diaphorase inhibitors, oxidizers | shares compounds with PfG6PD inh | Diaphorase/resazurin coupled assay, resorufin fluorescence, 30 uM NADPH | inhibition, % at 20 µM | hit rate 29% among 820;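 active = inhibition averaging 50% or more, tested at 20 µM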
# A number is an active result; - = inactive; . = no result shown.
SMILES,Diaph act CS,Diaphorase inh,PfG6PD inh,HKDC1 inhibitor,G6PDH CS,PfGluPho conf,Diaphorase 10uM,Diaphorase 30uM
Cc1ccc(C)c(NC(=O)CN(C)C(=O)c2ccc3[nH]c4c(c3c2)CC(C)CC4)c1 (centres undefined),.,.,70,-,.,-,.,.
O=C(NC1CC1(c1ccccc1)c1ccccc1)c1ccccc1 (centres undefined),.,.,77,-,.,-,.,.
CC(=O)c1sc(=S)n(-c2ccc(Cl)cc2)c1C,-,-,-,-,-,.,.,.
CN1CCN(CCCNC(=O)CCc2nnc3n(Cc4ccccc4Cl)c(=O)c4ccccc4n23)CC1,.,.,-,-,.,.,.,.
COCc1cc(=O)n2[nH]c(C(C)(C)C)cc2n1,.,.,61,-,.,48,-,-
Cc1ccc(-c2c3c([nH]c(=S)c2C#N)CCCC3)o1,-,50.6,59.4,-,-,-,.,.
CC1(C)Cc2c(sc3nc4n(-c5ccccc5)c(=O)c(CCC(=O)O)nn4c(=O)c23)CO1,.,.,104,-,.,91,-,-
COc1cc(SC)ccc1C(=O)Nc1ccc(C)cc1,-,-,61,-,-,-,.,.
O=C(N/N=C/c1cc2c(cc1[N+](=O)[O-])OCO2)c1ccccn1,.,.,72.3,-,.,-,.,.
COc1ccc2ccccc2c1/C=N/NC(=O)CC1(C)OCCCO1,-,-,-,-,-,.,.,.
COc1ccc(CCN2C(=O)CSC2=Nc2ccc(C(C)C)cc2)cc1OC,.,.,-,-,.,-,.,.
COC(=O)c1ccccc1C(=O)c1ccc2c(c1)NC(=O)CO2,-,-,67.6,-,-,-,.,.
Cc1ccc2nc(-c3ccc(NC(=S)NC(=O)C(C)C)cc3)sc2c1,-,-,-,-,-,.,.,.
Cc1ccc(-n2c(C)cc(/C=N/NC(=O)CC3(C)OCCO3)c2C)c(C)c1,-,-,-,-,-,.,.,.
N#Cc1cc2ccc(N3CCOCC3)cc2cc1C#N,-,-,63,-,-,-,.,.
O=C(NC(=S)NNC(=O)c1cnccn1)c1ccc(Cl)cc1,.,.,-,-,.,.,.,.
COc1cc(OC)cc(-c2sc3ccc(OC)cc3c2C#CCO)c1,.,.,-,-,.,.,.,.
Cc1cccc(CCNC(=O)CCc2nc(-c3ccccc3F)no2)c1,-,-,-,-,-,.,.,.
CCOC(=O)c1sc(=S)n(C)c1NC(=O)c1cccc(Br)c1,.,.,-,-,.,.,.,.
COc1ccc(N/C=C2\CCc3ccccc3C2=O)cc1,-,89.8,90.5,-,61.7,-,.,.
Brc1ccc2nc(-c3c[nH]c4ccccc34)cn2c1,-,-,93.3,-,-,-,.,.
O=C(N/N=C/c1cc2c(cc1Cl)OCO2)c1ccccn1,.,.,-,-,.,.,.,.
Cc1ccc(S(=O)(=O)N2CCN(C(=O)CCOc3ccccc3C)CC2)cc1C,.,.,-,-,.,.,.,.
CC/C(=N\Nc1ccc([N+](=O)[O-])cc1)c1ccccc1,-,-,73.8,-,-,-,.,.
Cc1ccc(Cc2c(-c3ccccc3)nc3ccc(Br)cn23)cc1,.,.,-,.,.,.,.,.
SMILES,Diaph act CS,Diaphorase inh,PfG6PD inh,HKDC1 inhibitor,G6PDH CS,PfGluPho conf,Diaphorase 10uM,Diaphorase 30uM
CSc1nc(=NC(C)=O)ss1,-,-,68,-,-,-,.,.
CCOC(=O)C(NC(C)=O)C(=O)O (centres undefined),-,-,-,-,-,.,.,.
CCOC(=O)c1c(C)[nH]c(C)c1C(=O)COC(=O)c1cc2ccccc2cc1O,-,-,103,-,-,-,.,.
CSCCOC(=O)C1=C(C)Nc2ccc(C)cc2S1,-,-,59.5,-,-,-,.,.
Nc1nonc1-n1nnc(C(=O)N/N=C/c2cccc(F)c2)c1-c1ccc2c(c1)OCO2,.,.,106,-,.,85,75,65
COc1ccc(C(=O)/C=C2\Sc3ccccc3N2C)cc1,-,-,95,-,-,48,55,-
Cc1ccc(Cc2c(-c3ccc(Br)cc3)nc3cc(C)ccn23)cc1,.,.,109,.,.,-,.,.
CC(C)c1ccccc1-n1c(SCc2cc(=O)oc3ccc4ccccc4c23)nnc1-c1cccnc1,-,-,61,-,-,-,.,.
